In PubChem BioAssay AID493183 (Sanford-Burnham Center for Chemical Genomics, 2011) one finds EC50 data, which are given here for 7 compounds.

The source made the active and inactive calls.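 The calls were made as follows: active = mean EC50 below 10 µM; inactive = the rest.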 A value given as a limit tells only on which side of the number the result lay.

The target of the experiment is Apelin receptor (Homo sapiens) (UniProt P35414). The experiment in a line: APJ receptor agonists, beta-arrestin recruitment, SAR follow-up, cell-based, CHO-K1 AGTRL-1, PathHunter luminescence, set 4 (AID 493183). The conditions noted are these: CHO-K1 AGTRL-1 PathHunter beta-arrestin. In a few lines:
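Material: CHO-K1 cells with ProLink-tagged AGTRL-1 and β-arrestin–β-gal acceptor fusion; compound dosing: dose series from 2 mM compound stock; incubation: overnight seeding, 90 min compound at 25 °C, 60 min detection; signal: luminescence from β-gal fragment complementation after adding detection reagent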
(In general: Arrestin recruitment assays detect the binding of arrestin to an activated receptor.)

Sequence of Apelin receptor (Homo sapiens) (P35414 whole entry, looked up, the tested form may be a part): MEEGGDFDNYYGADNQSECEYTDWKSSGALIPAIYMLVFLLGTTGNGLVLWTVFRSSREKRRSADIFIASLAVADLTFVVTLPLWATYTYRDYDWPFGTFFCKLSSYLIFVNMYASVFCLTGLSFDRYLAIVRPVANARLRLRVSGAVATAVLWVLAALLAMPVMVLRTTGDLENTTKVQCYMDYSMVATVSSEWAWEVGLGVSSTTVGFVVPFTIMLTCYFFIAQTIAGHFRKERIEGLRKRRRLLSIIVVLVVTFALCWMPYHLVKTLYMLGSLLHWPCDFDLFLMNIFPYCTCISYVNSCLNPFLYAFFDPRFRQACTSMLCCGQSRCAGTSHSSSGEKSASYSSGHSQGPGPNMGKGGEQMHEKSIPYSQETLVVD

With `CC1=CC(=O)C(C(C)C)=C/C1=N/OS(=O)(=O)c1cccnc1`, the half-maximal effective concentration (EC50) – broadly, the concentration giving half of the maximal effect – is 6.45 µM.
`COC(=O)c1cc(NS(=O)(=O)c2ccccc2)ccc1O`: the EC50 is > 79 µM (inactive).
In the case of `CC1=CC(=O)C(C(C)C)=C/C1=N/OS(=O)(=O)c1ccc(C(F)(F)F)cc1`, the half-maximal effective concentration (EC50) was 3.69 µM.
Under `O=S(=O)(Nc1cc(Cl)c(O)c(Cl)c1)c1ccccc1` stands > 79 µM (inactive); under `Cc1cc(O)c(C(C)C)cc1NS(=O)(=O)c1ccccc1`, > 79 µM (inactive); under `CC1=CC(=O)C(C(C)C)=C/C1=N/OS(=O)(=O)c1ccc(C(C)(C)C)cc1`, “inactive”.
Under `CC1=CC(=O)C(C(C)C)=C/C1=N/OS(=O)(=O)c1ccc(OC(F)(F)F)cc1` stands 3.82 µM.
